# Data taken from ChEMBL document CHEMBL1154186, “Synthesis, kinase inhibitory potencies, and in vitro antiproliferative evaluation of new Pim kinase inhibitors” (J Med Chem, 2009).
# How the values were obtained:
# [1] = target: MAP kinase-activated protein kinase 3 (Homo sapiens) (UniProt Q16644); assay: Inhibition of MAPKAPK3 assessed as residual enzyme activity at 10 uM relative to untreated control
# Procedure, shortened: (§1)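 Kinases of human origin, except CK1δ, which is rat. Run in 50 mM Tris/HCl pH 7.5, 0.1 mM EGTA, 0.1% 2-mercaptoethanol and 10 mM Mg acetate, with [γ-33P]ATP at 20 µM, 30 min at 21 °C. Acid-stopped and captured on P81 filters. Compound tested at 10 µM; residual % of uninhibited control, duplicate determinations.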
# [2] = target: Serine/threonine-protein kinase N2 (Homo sapiens) (UniProt Q16513); assay: Inhibition of PRK2 assessed as residual enzyme activity at 10 uM relative to untreated control
# Sequence of Serine/threonine-protein kinase N2 (Homo sapiens) (Q16513 whole entry, looked up): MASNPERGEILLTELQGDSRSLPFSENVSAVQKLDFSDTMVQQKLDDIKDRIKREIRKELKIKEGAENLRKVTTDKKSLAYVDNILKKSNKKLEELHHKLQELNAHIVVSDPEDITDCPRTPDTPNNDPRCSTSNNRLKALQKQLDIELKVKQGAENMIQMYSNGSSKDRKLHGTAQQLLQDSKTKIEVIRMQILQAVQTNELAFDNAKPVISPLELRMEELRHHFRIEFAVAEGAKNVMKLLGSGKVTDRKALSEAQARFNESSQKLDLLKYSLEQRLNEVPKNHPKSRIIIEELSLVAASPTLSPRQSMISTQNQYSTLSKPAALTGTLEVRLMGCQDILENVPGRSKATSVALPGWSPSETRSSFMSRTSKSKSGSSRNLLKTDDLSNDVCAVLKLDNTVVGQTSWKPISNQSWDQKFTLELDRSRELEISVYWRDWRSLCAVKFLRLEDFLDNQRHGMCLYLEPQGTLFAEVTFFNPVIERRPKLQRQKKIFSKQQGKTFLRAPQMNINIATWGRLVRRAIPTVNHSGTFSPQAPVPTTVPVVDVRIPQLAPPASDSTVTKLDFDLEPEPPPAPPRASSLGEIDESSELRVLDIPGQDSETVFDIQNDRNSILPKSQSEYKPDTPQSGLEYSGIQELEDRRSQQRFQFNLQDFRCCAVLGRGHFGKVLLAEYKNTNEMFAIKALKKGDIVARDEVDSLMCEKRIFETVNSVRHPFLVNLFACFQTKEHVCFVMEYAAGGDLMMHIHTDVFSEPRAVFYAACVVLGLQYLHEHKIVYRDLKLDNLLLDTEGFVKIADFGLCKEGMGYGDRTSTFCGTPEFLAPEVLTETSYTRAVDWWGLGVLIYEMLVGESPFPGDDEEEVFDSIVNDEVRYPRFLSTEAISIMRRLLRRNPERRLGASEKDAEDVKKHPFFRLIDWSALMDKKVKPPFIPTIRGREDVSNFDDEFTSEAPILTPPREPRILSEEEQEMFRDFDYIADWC
# Procedure, shortened: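 Tris/HCl pH 7.5, EGTA, 2-mercaptoethanol buffer, 30 min, 21 °C, compound at 10 µM. Radioactive phosphate measured on P81 filters. Residual activity as % of uninhibited incubations, duplicates.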
# [3] = target: Ribosomal protein S6 kinase beta-1 (Homo sapiens) (UniProt P23443); assay: Inhibition of S6K1 assessed as residual enzyme activity at 10 uM relative to untreated control
# Procedure, shortened: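 Buffer Tris/HCl pH 7.5, EGTA and 2-mercaptoethanol. 30 min at 21 °C, compound at 10 µM. P81 filter read-out. Residual activity versus control, duplicates.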
# [4] = target: Cyclin-dependent kinase 2/cyclin A (Homo sapiens) (UniProt P24941+P20248+P78396); assay: Inhibition of CDK2/Cyclin A assessed as residual enzyme activity at 10 uM relative to untreated control; format: protein-complex assay; procedure, shortened: as §1
# [5] = target: Aurora kinase B (Homo sapiens) (UniProt Q96GD4); assay: Inhibition of AURORA B assessed as residual enzyme activity at 10 uM relative to untreated control; procedure, shortened: as §1
# Sequence of Aurora kinase B (Homo sapiens) (Q96GD4 whole entry): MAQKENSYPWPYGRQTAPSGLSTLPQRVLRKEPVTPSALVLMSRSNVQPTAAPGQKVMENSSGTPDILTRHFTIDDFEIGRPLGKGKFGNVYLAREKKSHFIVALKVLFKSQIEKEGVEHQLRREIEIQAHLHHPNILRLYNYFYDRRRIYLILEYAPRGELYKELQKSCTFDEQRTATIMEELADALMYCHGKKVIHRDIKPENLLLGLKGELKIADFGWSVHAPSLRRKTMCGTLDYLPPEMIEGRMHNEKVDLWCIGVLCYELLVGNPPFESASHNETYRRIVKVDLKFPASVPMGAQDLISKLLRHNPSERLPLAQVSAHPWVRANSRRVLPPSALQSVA
# [6] = target: Serine/threonine-protein kinase Nek7 (Homo sapiens) (UniProt Q8TDX7); assay: Inhibition of NEK7 assessed as residual enzyme activity at 10 uM relative to untreated control; procedure, shortened: as §1
# Sequence of Serine/threonine-protein kinase Nek7 (Homo sapiens) (Q8TDX7 whole entry, looked up): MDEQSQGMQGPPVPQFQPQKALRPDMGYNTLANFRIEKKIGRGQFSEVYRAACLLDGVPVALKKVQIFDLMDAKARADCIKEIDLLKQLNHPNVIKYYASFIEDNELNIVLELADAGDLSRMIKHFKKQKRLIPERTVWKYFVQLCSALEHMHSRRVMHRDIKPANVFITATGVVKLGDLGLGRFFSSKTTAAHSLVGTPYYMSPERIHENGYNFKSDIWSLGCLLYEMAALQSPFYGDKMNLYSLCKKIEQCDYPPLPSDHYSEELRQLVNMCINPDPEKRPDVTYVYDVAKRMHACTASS
# [7] = target: T1, Inhibitor of nuclear factor kappa-B kinase subunit beta (Homo sapiens) (UniProt O14920); assay: Inhibition of IKK-beta assessed as residual enzyme activity at 10 uM relative to untreated control
# T1 sequence (whole entry): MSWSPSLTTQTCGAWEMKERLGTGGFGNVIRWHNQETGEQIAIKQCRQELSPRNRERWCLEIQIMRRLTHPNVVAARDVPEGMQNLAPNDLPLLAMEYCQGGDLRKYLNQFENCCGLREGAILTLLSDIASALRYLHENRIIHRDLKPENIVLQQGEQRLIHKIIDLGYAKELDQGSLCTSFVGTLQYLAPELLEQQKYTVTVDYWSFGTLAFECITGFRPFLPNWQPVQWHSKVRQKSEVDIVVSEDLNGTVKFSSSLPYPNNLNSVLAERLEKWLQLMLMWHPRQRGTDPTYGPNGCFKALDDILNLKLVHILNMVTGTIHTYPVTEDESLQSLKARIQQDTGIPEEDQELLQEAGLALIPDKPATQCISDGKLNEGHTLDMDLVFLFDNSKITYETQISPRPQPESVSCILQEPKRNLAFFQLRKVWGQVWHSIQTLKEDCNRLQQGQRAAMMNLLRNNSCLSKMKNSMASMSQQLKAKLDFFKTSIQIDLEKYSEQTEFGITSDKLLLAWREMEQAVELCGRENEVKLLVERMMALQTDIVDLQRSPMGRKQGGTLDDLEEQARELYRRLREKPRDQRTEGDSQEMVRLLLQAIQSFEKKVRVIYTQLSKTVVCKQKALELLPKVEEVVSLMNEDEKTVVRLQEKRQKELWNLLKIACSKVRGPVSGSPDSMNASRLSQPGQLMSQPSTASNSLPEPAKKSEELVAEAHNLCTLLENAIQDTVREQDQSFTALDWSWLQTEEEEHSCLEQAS
# Procedure, shortened: (§2)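 Radiometric filter-binding assay at 21 °C for 30 min. Mix: 50 mM Tris/HCl pH 7.5, 0.1 mM EGTA, 0.1% 2-mercaptoethanol, 10 mM Mg acetate and [γ-33P]ATP (800 cpm/pmol) at 5 µM. Stopped with orthophosphoric acid and spotted on P81. Compound at 10 µM; activity given as % remaining versus no-inhibitor control, duplicates. Kinases human full-length unless noted.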
# [8] = target: Protein kinase C alpha type (Homo sapiens) (UniProt P17252); assay: Inhibition of PKCalpha assessed as residual enzyme activity at 10 uM relative to untreated control
# Procedure, shortened: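 Histone H1 (0.1 mg/mL) as substrate, 20 µM [γ-33P]ATP, 10 mM Mg acetate. Run 30 min at 21 °C with 10 µM compound. Radiolabel captured on P81 filters. Expressed as % of uninhibited control, duplicates.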
# [9] = target: Homeodomain-interacting protein kinase 3 (Homo sapiens) (UniProt Q9H422); assay: Inhibition of HIPK3 assessed as residual enzyme activity at 10 uM relative to untreated control; procedure, shortened: as §1
# Sequence of Homeodomain-interacting protein kinase 3 (Homo sapiens) (Q9H422 whole entry, looked up): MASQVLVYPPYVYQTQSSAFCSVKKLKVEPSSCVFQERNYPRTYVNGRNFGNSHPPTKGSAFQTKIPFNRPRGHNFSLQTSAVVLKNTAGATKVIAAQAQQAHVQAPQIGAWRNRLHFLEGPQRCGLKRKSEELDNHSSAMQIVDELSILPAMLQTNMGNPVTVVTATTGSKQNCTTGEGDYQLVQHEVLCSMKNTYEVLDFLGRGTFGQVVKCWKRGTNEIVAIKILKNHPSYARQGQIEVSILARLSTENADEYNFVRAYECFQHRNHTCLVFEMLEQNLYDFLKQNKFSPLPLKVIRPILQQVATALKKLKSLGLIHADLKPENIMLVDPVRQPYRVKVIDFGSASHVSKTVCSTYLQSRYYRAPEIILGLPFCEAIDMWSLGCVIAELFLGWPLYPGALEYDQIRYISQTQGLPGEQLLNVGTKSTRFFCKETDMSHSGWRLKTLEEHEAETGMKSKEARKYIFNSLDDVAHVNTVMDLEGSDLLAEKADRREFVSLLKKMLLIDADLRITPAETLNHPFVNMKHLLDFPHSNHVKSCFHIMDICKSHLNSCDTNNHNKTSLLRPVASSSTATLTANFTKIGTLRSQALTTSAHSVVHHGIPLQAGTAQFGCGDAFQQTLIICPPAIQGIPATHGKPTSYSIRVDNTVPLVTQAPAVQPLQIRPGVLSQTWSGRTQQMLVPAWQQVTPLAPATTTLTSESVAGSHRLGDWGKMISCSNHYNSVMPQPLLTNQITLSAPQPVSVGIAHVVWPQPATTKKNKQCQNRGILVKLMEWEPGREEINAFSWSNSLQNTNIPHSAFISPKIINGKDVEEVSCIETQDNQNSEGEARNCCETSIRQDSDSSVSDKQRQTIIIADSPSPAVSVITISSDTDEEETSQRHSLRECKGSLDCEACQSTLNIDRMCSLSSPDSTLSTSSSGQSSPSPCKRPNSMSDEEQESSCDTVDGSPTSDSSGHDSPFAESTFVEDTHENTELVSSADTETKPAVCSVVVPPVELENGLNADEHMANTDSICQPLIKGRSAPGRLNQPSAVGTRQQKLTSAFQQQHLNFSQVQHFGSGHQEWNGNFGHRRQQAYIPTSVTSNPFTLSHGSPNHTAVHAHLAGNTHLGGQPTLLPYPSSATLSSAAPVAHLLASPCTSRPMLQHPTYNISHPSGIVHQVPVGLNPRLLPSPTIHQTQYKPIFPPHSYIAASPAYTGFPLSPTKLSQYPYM
# Lck (Mus musculus) = assay: Inhibition of Lck assessed as residual enzyme activity at 10 uM relative to untreated control
# [10] = target: Mitogen-activated protein kinase 9 (Homo sapiens) (UniProt P45984); assay: Inhibition of JNK2 assessed as residual enzyme activity at 10 uM relative to untreated control; procedure, shortened: as §1
# Sequence of Mitogen-activated protein kinase 9 (Homo sapiens) (P45984 whole entry, looked up): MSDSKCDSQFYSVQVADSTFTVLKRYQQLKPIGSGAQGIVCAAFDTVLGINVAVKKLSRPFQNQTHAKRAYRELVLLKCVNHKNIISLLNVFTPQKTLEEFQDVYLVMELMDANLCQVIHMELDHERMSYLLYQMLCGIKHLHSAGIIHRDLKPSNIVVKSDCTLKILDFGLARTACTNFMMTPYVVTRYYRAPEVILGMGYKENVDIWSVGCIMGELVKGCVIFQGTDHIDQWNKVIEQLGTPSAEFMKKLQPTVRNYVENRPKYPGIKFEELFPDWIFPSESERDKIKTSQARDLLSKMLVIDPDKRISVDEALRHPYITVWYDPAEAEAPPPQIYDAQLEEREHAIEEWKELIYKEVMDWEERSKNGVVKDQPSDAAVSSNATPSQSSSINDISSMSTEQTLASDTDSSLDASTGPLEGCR
# [11] = target: Homeodomain-interacting protein kinase 2 (Homo sapiens) (UniProt Q9H2X6); assay: Inhibition of HIPK2 assessed as residual enzyme activity at 10 uM relative to untreated control; procedure, shortened: as §2
# Sequence of Homeodomain-interacting protein kinase 2 (Homo sapiens) (Q9H2X6 whole entry, looked up): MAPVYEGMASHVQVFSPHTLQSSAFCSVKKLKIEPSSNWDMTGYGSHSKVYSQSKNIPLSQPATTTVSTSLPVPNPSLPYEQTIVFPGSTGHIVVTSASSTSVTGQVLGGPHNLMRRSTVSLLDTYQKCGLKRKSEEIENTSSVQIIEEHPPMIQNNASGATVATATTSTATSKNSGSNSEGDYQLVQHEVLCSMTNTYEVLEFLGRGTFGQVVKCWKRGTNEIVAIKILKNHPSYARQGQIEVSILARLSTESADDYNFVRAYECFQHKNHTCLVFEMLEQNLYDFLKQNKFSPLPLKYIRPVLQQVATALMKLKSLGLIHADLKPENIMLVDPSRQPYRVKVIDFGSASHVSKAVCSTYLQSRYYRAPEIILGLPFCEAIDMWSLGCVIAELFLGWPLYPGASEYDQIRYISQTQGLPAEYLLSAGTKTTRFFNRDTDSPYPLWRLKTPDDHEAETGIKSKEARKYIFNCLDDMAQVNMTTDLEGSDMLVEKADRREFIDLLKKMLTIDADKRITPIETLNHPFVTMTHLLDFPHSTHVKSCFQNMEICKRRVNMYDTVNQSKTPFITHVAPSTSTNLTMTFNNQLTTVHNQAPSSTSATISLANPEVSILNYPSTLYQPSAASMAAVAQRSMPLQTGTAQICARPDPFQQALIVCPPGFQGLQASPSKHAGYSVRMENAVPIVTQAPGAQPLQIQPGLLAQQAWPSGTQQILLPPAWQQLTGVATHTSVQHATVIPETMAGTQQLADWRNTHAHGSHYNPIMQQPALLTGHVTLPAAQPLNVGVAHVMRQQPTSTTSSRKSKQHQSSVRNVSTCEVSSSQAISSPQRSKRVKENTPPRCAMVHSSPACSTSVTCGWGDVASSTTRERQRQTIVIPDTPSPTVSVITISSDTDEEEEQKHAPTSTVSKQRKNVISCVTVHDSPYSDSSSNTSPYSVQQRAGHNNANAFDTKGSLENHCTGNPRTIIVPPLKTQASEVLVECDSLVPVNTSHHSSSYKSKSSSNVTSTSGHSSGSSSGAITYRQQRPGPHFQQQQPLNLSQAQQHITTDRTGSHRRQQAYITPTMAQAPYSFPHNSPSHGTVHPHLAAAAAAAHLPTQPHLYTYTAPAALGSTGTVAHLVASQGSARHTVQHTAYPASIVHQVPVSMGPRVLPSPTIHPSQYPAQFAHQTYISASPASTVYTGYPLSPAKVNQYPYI
# [12] = target: T2, Serine/threonine-protein kinase 3 (Homo sapiens) (UniProt Q13188); assay: Inhibition of MST2 assessed as residual enzyme activity at 10 uM relative to untreated control; procedure, shortened: as §1
# T2 sequence (whole entry): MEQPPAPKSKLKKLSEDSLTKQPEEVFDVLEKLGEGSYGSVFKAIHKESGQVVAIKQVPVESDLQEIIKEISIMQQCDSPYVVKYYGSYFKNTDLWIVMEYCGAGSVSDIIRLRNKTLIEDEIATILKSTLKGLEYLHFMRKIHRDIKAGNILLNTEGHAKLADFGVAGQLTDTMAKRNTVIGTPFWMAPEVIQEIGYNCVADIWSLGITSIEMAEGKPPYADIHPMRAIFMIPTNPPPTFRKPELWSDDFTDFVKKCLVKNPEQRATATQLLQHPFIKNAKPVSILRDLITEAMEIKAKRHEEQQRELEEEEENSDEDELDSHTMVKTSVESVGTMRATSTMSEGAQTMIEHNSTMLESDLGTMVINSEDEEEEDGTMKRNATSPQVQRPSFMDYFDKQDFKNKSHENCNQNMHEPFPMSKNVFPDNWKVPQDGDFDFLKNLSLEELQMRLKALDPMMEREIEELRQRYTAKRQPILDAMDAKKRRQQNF
# Sequence of MAP kinase-activated protein kinase 3 (Homo sapiens) (Q16644 whole entry, looked up): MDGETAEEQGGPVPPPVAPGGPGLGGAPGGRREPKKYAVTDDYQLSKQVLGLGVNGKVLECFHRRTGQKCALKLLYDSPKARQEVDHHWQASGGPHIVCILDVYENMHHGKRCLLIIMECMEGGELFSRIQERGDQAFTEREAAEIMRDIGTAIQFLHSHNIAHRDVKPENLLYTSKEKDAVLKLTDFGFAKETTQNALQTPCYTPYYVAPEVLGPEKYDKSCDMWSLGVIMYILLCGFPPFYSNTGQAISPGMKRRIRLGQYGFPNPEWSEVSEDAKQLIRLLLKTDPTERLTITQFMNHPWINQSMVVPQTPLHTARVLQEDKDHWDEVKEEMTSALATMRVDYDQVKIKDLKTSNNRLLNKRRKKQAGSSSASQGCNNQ
compound,measurement,setting,value
c1ccc2c(c1)[nH]c1c2ccc2cc[nH]c21,Activity,[1],89%
same,Activity,[2],95%
same,Activity,[3],89%
same,Activity,[4],97%
same,Activity,[5],67%
same,Activity,[6],96%
same,Activity,[7],106%
same,Activity,[8],111%
same,Activity,[9],97%
same,Activity,Lck (Mus musculus),88%
same,Activity,[10],118%
same,Activity,[11],59%
same,Activity,[12],82%
c1ccc2c(c1)[nH]c1c3cc[nH]c3ccc21,Activity,[1],88%
same,Activity,[2],84%
same,Activity,[3],87%
same,Activity,[4],95%
same,Activity,[5],67%
same,Activity,[6],92%
same,Activity,[7],110%
same,Activity,[8],103%
same,Activity,[9],106%
same,Activity,Lck (Mus musculus),81%
same,Activity,[10],130%
same,Activity,[11],72%
same,Activity,[12],77%
O=Cc1c[nH]c2ccc3c4ccccc4[nH]c3c12,Activity,[1],90%
same,Activity,[2],101%
same,Activity,[3],82%
same,Activity,[4],109%
same,Activity,[5],92%
same,Activity,[6],95%
same,Activity,[7],108%
same,Activity,[8],95%
same,Activity,[9],100%
same,Activity,Lck (Mus musculus),114%
same,Activity,[10],111%
same,Activity,[11],95%
same,Activity,[12],96%
O=Cc1c[nH]c2c1ccc1c3ccccc3[nH]c12,Activity,[1],69%
same,Activity,[2],31%
same,Activity,[4],74%
same,Activity,[5],68%
same,Activity,[6],89%
same,Activity,[7],71%
same,Activity,[8],84%
same,Activity,[9],64%
same,Activity,[10],128%
same,Activity,[12],63%
